Bioassay records deposited in PubChem by Broad Institute.
ERp5 inh = inhibitors of ERp5-driven insulin aggregation, primary screen, biochemical, turbidity, absorbance 650 nm, single point. Protein disulfide-isomerase A6 (Homo sapiens), Q15084. 90 min. inhibition, % at 9.99 µM. actives 0.05% (n = 350,000). AID 651711, 2012;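 active = mean replicate inhibition above about 25%, with every replicate also reaching it, limit read from the data, passing the limit was not always enough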
Target sequence (Q15084 whole entry, looked up): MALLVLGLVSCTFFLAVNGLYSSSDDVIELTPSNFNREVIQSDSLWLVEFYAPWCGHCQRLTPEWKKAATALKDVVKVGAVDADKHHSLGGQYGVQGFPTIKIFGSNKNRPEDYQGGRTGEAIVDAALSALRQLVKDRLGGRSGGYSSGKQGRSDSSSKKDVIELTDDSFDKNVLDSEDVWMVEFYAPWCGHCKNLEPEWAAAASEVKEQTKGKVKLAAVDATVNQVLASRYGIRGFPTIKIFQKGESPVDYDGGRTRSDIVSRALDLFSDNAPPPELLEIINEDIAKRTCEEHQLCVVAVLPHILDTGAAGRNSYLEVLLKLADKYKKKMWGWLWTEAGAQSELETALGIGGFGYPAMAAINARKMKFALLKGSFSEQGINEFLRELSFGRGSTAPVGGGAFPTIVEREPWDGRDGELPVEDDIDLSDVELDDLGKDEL
MLL AF4-AF9 inh = inhibitors of AF4 peptide binding to AF9, primary screen, biochemical, AlphaScreen, biotin-AF4 peptide, FLAG-AF9, single point; inhibition, % at 10 µM; actives 0.47% (n = 350,000); AID 651704, 2012;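 active = every replicate reaching a set inhibition limit, whatever the replicate mean, cut at about 25% in these data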;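 note: 0% = plate neutral control median and 100% = total signal loss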
SIRT5 block = SIRT5 desuccinylase inhibitors, primary screen, biochemical, fluorescence imaging, single point, set 5. NAD-dependent protein deacylase sirtuin-5, mitochondrial (Homo sapiens), Q9NXA8. Purified SirT5, succinyl-peptide AMC, trypsin-coupled fluorescence. inhibition, % at 15 µM. actives 1.1% (n = 330,000). AID 652115, 2013; in the data active = inhibition above about 15%
PDI inh = inhibitors of human PDI, primary screen, biochemical, turbidity, single point, plate reader. Protein disulfide-isomerase (Homo sapiens), P07237. PDI insulin aggregation turbidity, A650, 90 min. inhibition, % at 10 µM. actives 0.052% (n = 350,000). AID 588391, 2011;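 active = mean inhibition across replicates of 30% or more, whatever share of single replicates reach that level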
FN deposition inh = inhibitors of fibronectin matrix deposition, primary screen, AH1F cells, Alexa488-fibronectin fluorescence, plate reader; AID 743247, 2014; inhibition, % at 12.6 µM; AH1F fibroblasts, overnight; actives 0.086% (n = 350,000);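 active = mean inhibition across replicates of 30% or more, regardless of how many single replicates reach that level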;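 note: positive control wells lacked labelled fibronectin entirely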
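Assay system: AH1F fibroblast monolayer, labelled fibronectin deposition. Amount: 10000 cells per well. Also added: labelled fibronectin 24 nM. Compound: single-point pinned compound. Incubation: cell attachment 1 h, compound and FN exposure overnight. Detection: fluorescence after three HBSS washes, excitation 485 nm, emission 525 nm. Read-out: inhibition of fibronectin deposition signal.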
* hit, by the source's call; x = no result given. Only some compounds are listed: those with a hit (about 1.3% of all), similar ones and a draw of the others.

SMILES	ERp5 inh	MLL AF4-AF9 inh	SIRT5 block	PDI inh	FN deposition inh
CN(C)S(=O)(=O)c1ccc(NC(=O)CN2CCCCCC2)cc1	1	-1	-2	5	0
Cc1ccc(S(=O)(=O)N(C)C)cc1NC(=O)COC(=O)C1(c2ccccc2)CC1	28*	-29	-6	-3	-5
COc1ccc(-c2cc(C(F)(F)F)n3nc(C(=O)N(C)Cc4ccccc4)cc3n2)cc1OC	2	-29	-2	-4	-2
FC(F)Oc1ccc(NC(=S)NNc2ccnc3cc(Cl)ccc23)cc1	-8	8	x	-4	8
C[C@@H]1CN([C@@H](C)CO)S(=O)(=O)c2ccc(-c3cncnc3)cc2O[C@H]1CN(C)C(=O)CC1CC1	-4	0	-9	x	12
CC1=C(C(=O)N2CCOCC2)CC(CC(=O)NCCCN(C)C)C(=O)N1CCC1=CCCCC1 (stereo unspecified)	-1	-4	0	1	-4
COc1ccc(NC(=O)Nc2ccc3c(c2)C(=O)N([C@@H](C)CO)C[C@@H](C)[C@H](CN(C)Cc2ccc(Cl)c(Cl)c2)OCCCC[C@H](C)O3)cc1	5	-1	2	x	x
CN(C)CCCN1c2ccc3ccccc3c2Sc2cccc(Cl)c21	1	33*	1	-1	-17
NC(=O)CCN1CCC(c2nc3ccccc3s2)CC1	1	1	24*	10	-1
CC(=O)c1cccc(NC(=O)CC2Oc3ccc(C)cc3NC2=O)c1 (stereo unspecified)	-1	-1	x	x	-4
CC(C(=O)Nc1ccc([N+](=O)[O-])cc1)N1CCN(C/C=C/c2ccccc2)CC1 (stereo unspecified)	-2	17	-1	0	-5
CCOc1cccc(-c2c(C(=O)N/N=C/c3ccc(C)o3)nnn2-c2nonc2N)c1	27*	1	8	4	6
COc1ccc2cc3cc(C(=O)NCCCN4CCC(C)CC4)oc3nc2c1	x	x	x	-1	x
O=C(C[C@H]1CC[C@H]2[C@@H](COC[C@@H](O)CN2S(=O)(=O)c2ccc(F)cc2)O1)NCC1CCCCC1	-4	9	3	x	1
CCCCC(=O)NC(c1ccc(N(CC)CC)cc1)c1ccc2cccnc2c1O (stereo unspecified)	1	20	0	4	-3
O=C(c1cccc(F)c1)N1CCCCN2[C@H](CO)[C@@H](c3ccc(-c4cccnc4)cc3)[C@@H]2C1	1	-6	0	x	x
COc1ccc(N(CC(=O)Nc2cccc(N(C)S(C)(=O)=O)c2)S(C)(=O)=O)cc1OC	8	-10	0	-10	x
CC(C)CC1C(=O)N(Cc2cn(CC3CCCCC3)nn2)CCS(=O)(=O)N1Cc1ccc(-c2ccc(F)nc2)cc1 (stereo unspecified)	5	-1	-1	0	1
CCOc1cc(CNc2cccc3[nH]c(C)nc23)ccc1OC	4	30*	-6	1	8
CN(C)CCCN1c2ccccc2Sc2ccc3ccccc3c21	10	30*	-1	-3	-4
O=C(NCCc1csc(-c2cccnc2)n1)c1ccccc1Br	5	-24	15*	-3	6
Cc1nc(N/N=C/c2ccc(O)cc2O)cc(N2CCOCC2)n1	1	70*	9	2	-12
CCCc1nc(SCC(=O)Nc2nc3c(s2)CCCC3)c2ccccc2n1	-2	-25	16*	-1	x
C[C@@H]1CN([C@@H](C)CO)C(=O)c2cc(NS(=O)(=O)c3ccccc3)ccc2O[C@@H](C)CCCCO[C@@H]1CN(C)S(=O)(=O)c1ccccc1	-7	2	17*	x	-4
